OXTR potentiate: human OXTR potentiators, primary screen, fluorescence, CHO-OTR cells, Fluo-8 calcium; Oxytocin receptor (Homo sapiens), P30559; Fluo-8 calcium fluorescence, potentiator mode; 0% = oxytocin EC15, 100% = EC100; activation, % at 3 µM; actives 0.061% (n = 320,000); AID 2445, 2010;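 active = activation above that plate's cutoff, the mean activation of tested compounds plus 3 SD, cut at about 6.6% in these data, passing the limit was not always enough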;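 also: 100% uses oxytocin at 75 nM as the full agonist control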
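Material: human OTR in CHO cells. Compound: 3.0 µM, one dose. Timing: compound 6 min at room temperature before oxytocin, 100 s read. Evaluation: % activation of max/min ratio relative to oxytocin controls. Replication: single well per compound, singlicate. Signal: Fluo-8 calcium dye fluorescence.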
V1R ag counter: agonists of human V1a receptor, primary screen, counter-screen for OXTR agonist project, fluorescence, CHO-V1R cells | Vasopressin V1a receptor (Homo sapiens), P37288 | actives 0.25% (n = 320,000) | Fluo-8 calcium fluorescence, agonist mode; 0% DMSO, 100% 3 nM vasopressin | AID 2797, 2010 | activation, % at 3 µM;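 active = activation above the mean activation of all tested compounds plus 3 SD, per screening run, cut at about 20% in these data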;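 also: signal is peak over basal fluorescence ratio across a 100 second FLIPR read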
OXTR agonist: human OXTR agonists, primary screen, fluorescence, CHO-OTR cells, Fluo-8 calcium | Fluo-8 calcium fluorescence; normalized: DMSO 0%, oxytocin 100% | actives 0.32% (n = 320,000) | activation, % at 3 µM | Oxytocin receptor (Homo sapiens), P30559;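 active = activation above the mean of all tested compounds plus 3 SD, cutoff set per screening run, cut at about 20% in these data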;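 also: peak over basal fluorescence ratio from a 100 s FLIPR kinetic read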
TRPN1 ag: zebrafish TRPN1 channel agonists, primary screen, cell-based, HEK293, calcium fluorescence | activation, % at 3 µM | transient receptor potential cation channel N1 (TRPN1/NompC), Danio rerio | HEK293 zebrafish TRPN1-YFP, Fluo-8 calcium fluorescence; 100% = response to 87 µM carbachol | actives 0.18% (n = 220,000);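 active = activation above its plate's cutoff, the mean activation of test wells on that plate plus 3 SD, cut at about 19% in these data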;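 also: 0% = DMSO alone and 100% = 87 µM carbachol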
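Material – zebrafish TRPN1-YFP in HEK293 cells · Doses – 3 µM single point · Schedule – dye 1 h 37 °C plus 30 min RT · Signal – Fluo-8 calcium fluorescence, excitation 470-495 nm, emission 515-575 nm · Read-out – % activation versus carbachol response · Control set – carbachol high, DMSO low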
TRPML3 ag: human TRPML3 channel agonists, primary screen, cell-based, HEK293 TRPML3-YFP, Fluo-8 calcium fluorescence, 3 µM. 100% = the carbachol control signal. activation, % at 3 µM. actives 0.29% (n = 220,000);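 active = activation above its plate's cutoff, the mean activation of the plate's test wells plus 3 SD, cut at about 12% in these data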;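 also: 0% = DMSO only wells and 100% = carbachol wells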
Target sequence (Q8TDD5 whole entry, looked up): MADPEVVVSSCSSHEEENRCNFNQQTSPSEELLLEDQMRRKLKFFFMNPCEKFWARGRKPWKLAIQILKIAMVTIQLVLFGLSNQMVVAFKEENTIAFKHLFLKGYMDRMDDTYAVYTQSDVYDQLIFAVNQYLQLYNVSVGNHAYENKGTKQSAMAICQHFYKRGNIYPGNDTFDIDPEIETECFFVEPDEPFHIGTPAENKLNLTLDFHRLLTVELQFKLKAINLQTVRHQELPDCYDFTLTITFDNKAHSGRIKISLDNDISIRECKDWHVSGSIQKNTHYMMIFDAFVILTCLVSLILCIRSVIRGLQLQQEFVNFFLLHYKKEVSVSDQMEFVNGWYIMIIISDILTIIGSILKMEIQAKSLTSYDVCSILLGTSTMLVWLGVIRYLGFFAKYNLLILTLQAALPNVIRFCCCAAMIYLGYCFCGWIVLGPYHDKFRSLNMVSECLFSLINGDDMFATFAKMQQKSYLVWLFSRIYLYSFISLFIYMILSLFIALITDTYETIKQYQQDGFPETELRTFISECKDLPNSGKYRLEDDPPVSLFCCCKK
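Material: TRPML3-YFP stable HEK293 cells | Dosing: One concentration, 3 µM nominal, 0.3% DMSO | Timing: 125 s total fluorescence read per well | Technique: Fluo-8 calcium dye fluorescence, ex 470-495, em 515-575 nm | Measure: Percent activation from peak-to-basal fluorescence ratio, scaled between DMSO and carbachol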
V1R ag confirm: V1a receptor agonists, calcium signal, confirmation, Fluo-8 calcium fluorescence, CHO-V1R cells | shares compounds with V1R ag counter | agonist | activation, % at 3 µM | actives 20% (n = 180) | AID 434964, 2010;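 active = average activation exceeds primary screen hit cutoff, cut at about 21% in these data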;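 also: peak over basal fluorescence ratio during a 100 s FLIPR read; 0% = DMSO only wells and 100% = 3 nM vasopressin wells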
OXTR counter: human OXTR agonists, counter-screen for V1R agonist project, fluorescence, CHO-OTR cells, triplicate; shares compounds with V1R ag counter; Fluo-8 calcium fluorescence; activation, % at 3 µM; actives 10% (n = 180); AID 434969, 2010;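 active = mean activation over three repeats above the cutoff from the earlier oxytocin receptor agonist screen, cut at about 20% in these data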;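 also: peak over minimum fluorescence ratio within a 100 second FLIPR read; 0% = DMSO only wells and 100% = oxytocin high control wells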
The depositor's hits bear a star; · = no result shown. This is a sample that favours compounds with a hit; in the whole collection about 0.58% have one here.

SMILES	OXTR potentiate	V1R ag counter	OXTR agonist	TRPN1 ag	TRPML3 ag	V1R ag confirm	OXTR counter
CCN(C(=O)COC(=O)c1ccc[nH]c1=O)c1cccc2ccccc12	-7	1	2	·	·	·	·
COc1cc(/C=C/C(=O)O[C@H]2[C@H](O[C@@H]3O[C@@H](C)[C@H](O)[C@@H](O)[C@H]3O)[C@@H](O)[C@H](OCCc3ccc(O)c(OC)c3)O[C@@H]2CO)ccc1O	-6	0	0	·	·	·	·
CC(=O)OCC(=O)Nc1ccc([N+](=O)[O-])cc1Cl	-4	-1	0	0	1	·	·
Cc1ccc(S(=O)(=O)NCC(=O)N/N=C/c2ccc(Cl)cc2)cc1	8	22*	-2	-3	0	-1	-1
O=C(O)CCCCCCCCc1cn(CCc2c[nH]c3ccccc23)nn1	-5	-1	0	·	·	·	·
CC(C)n1nc(C(=O)NNC(=O)c2ccc(OC(F)F)cc2)c2ccccc2c1=O	2	-1	-2	·	·	·	·
S=C(NCc1ccc(Cl)cc1)Nc1ccncc1	-16	22*	17	·	·	14	16
Cc1c(NC(=O)CSc2ccccc2C(=O)Nc2cccnc2)c(=O)n(-c2ccccc2)n1C	1	31*	0	2	0	-1	-1
CCN(CC)C(=O)Cn1cc(C(=O)C(=O)N(C)C2CCN(C)CC2)c2ccccc21	1	1	0	·	·	·	·
Cc1ccc(CNC(=O)c2cccc3c2C(=O)c2ccc(N4CCCCC4)cc2S3(=O)=O)cc1	-5	22*	14	·	·	19	10
COc1ccc(Cl)cc1C(=O)NNC(=S)NC(=O)c1cc(-c2ccccc2)nc2ccccc12	-22	26*	14	5	1	35*	21*
OC(COc1ccc(F)cc1Cl)CN1CCC(Cc2ccccc2)CC1 (stereo unspecified)	-15	22*	11	·	·	2	3
COc1ccccc1N1C(=O)c2cccc3c(N(C)CCO)ccc(c23)C1=O	-10	31*	18	·	·	18	11
Cc1cc(-c2ccc(S(=O)(=O)N3CCN(c4ccccc4F)CC3)s2)on1	-11	1	0	·	·	·	·
N#C/C(=C/c1ccc(N2CCOCC2)o1)C(=O)NC1CCCCC1	-8	8	12	6	4	·	·
COc1cccc(CNS(=O)(=O)c2cc3c(cc2Cl)NC(=O)CO3)c1	-3	0	1	·	·	·	·
Fc1ccc(CSc2ccc3nnc(-c4cccs4)n3n2)cc1	-10	24*	-1	0	1	1	0
CCCCn1c(SCC(=O)NC2CCCC2)nnc1-c1ccco1	3	0	0	·	·	·	·
Cc1ccc(C)c(Nc2c([N+](=O)[O-])ccc3nonc23)c1	-8	22*	11	·	·	18	5
CSc1nnc(N2C(=O)C(O)=C(C(=O)c3ccco3)C2c2cccc(Cl)c2)s1 (stereo unspecified)	-6	45*	10	·	·	20	16
CCOc1ccc(NC2=NCC(=O)N2CCc2ccccc2)cc1	-23	20*	14	0	1	4	-1
O=c1c(-c2nc3ccccc3s2)cccn1Cc1ccc(Cl)cc1	-17	22*	0	0	1	0	-1
Cc1nn(Cc2c(Cl)cccc2Cl)c(C)c1NC(=O)c1cc(C(C)C)on1	-7	27*	3	0	0	1	14
CC(=O)Nc1ccc(-c2cn3c(n2)SCC3)cc1	-8	1	1	·	·	·	·
COC(=O)c1ccc(COc2ccc(CNCc3ccc(Cl)cc3)cc2)cc1	-1	1	-1	·	·	·	·
SMILES	OXTR potentiate	V1R ag counter	OXTR agonist	TRPN1 ag	TRPML3 ag	V1R ag confirm	OXTR counter
Nc1nc(-c2ccccn2)nc(N)c1Cc1ccc(Cl)cc1Cl	-11	22*	15	3	2	7	4
CN1CCC(N(C)S(=O)(=O)c2ccc(NC(=O)COc3ccc(F)cc3)cc2)CC1	-3	3	4	·	·	·	·
COc1ccc(OC)c(C2=NS(=O)(=O)N(C)C(C(=O)NCc3cccs3)=C2)c1	-9	22*	16	·	·	11	25*
CC1CCN(c2ccc3c(c2)S(=O)(=O)c2cccc(C(=O)NCc4ccc(F)cc4)c2C3=O)CC1	-2	4	5	·	·	·	·
Nc1c(C(=O)Nc2nccs2)sc2nc(-c3cccs3)cc(C(F)(F)F)c12	-18	34*	19	6	5	24*	34*
c1ccc(Nc2ccccc2Nc2ccccn2)nc1	-5	49*	10	88*	68*	0	-1
COc1ccccc1CN1C(=NC(=O)C2CCCCC2)SC2CS(=O)(=O)CC21 (stereo unspecified)	-2	1	1	·	·	·	·
O=C(OCCN1C(=O)c2cccc3c(N4CCOCC4)ccc(c23)C1=O)c1cc(Cl)cc(Cl)c1	·	·	·	4	2	·	·
CC(C)c1ccccc1NC(=O)c1ccc2ncsc2c1	-1	0	0	·	·	·	·
CCCCC(O)(c1ccc(F)cc1)C(CN1CCOCC1)c1ccc(Cl)cc1 (stereo unspecified)	1	0	-1	·	·	·	·
CCC(C)C(NC(=O)C1CCC(=O)N1C(=O)OCc1ccccc1)C(=O)NC(Cc1ccccc1)C(N)=O (stereo unspecified)	5	0	1	·	·	·	·
COc1ccc2c3c(cccc13)C(=O)N(O)C2=O	7	-2	-2	-1	0	·	·
CC(=O)c1c(OC(=O)c2ccccc2)ccnc1C(F)(F)F	-4	0	1	·	·	·	·
CCN1CCN(CC(=O)Nc2ccc(C(C)=O)cc2)CC1	-13	2	3	·	·	·	·
COc1ccc(S(=O)(=O)N2CC(C)N(S(=O)(=O)c3ccc(OC)cc3)CC2C)cc1 (stereo unspecified)	-8	0	0	·	·	·	·
CCSc1nc(O)cc(=O)n1CC	-1	25*	5	0	1	0	0

Source: PubChem (The Scripps Research Institute Molecular Screening Center)
